Data set [1] has as its system Rattus norvegicus. Nature of the data set: Gastric toxicity in albino rat assessed as capillary inflammatory cells appearance at 100 mg/kg, po after 5 hrs by hematoxylin and eosin staining. It is filed as organism-based. Also noted: dose 100 mg/kg, route oral. As to conditions: in vivo. A digest of the protocol: (§1)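 Stomach sections from control and treated rats were dewaxed and hydrated through graded alcohols. They were stained with haematoxylin 5–7 min, differentiated 5–10 s in 1% HCl in 70% alcohol, then stained with 1% eosin for 10 min. Mucosa of the fundic stomach was examined by light microscopy.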

Data set [2] deals with Rattus norvegicus. Nature of the data set: Gastric toxicity in albino rat assessed as ulcer index at 100 mg/kg, po after 5 hrs. Format: organism-based. Also noted: dose 100 mg/kg, route oral. To be noted: in vivo. A digest of the protocol:
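Rats dosed orally at 100 mg/kg in 0.5% CMC (n = 4). Stomach lesions counted and graded by area: level I <1 mm², II 1–3 mm², III >3 mm². Ulcer index = 1×(level I count) + 2×(level II) + 3×(level III). Mean ± SEM; one-way ANOVA versus control.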

Data set [3] concerns Rattus norvegicus. Description: Antiinflammatory activity in albino rat assessed as inhibition of carrageenan-induced paw edema at 100 mg/kg, po administered 30 mins prior to challenge measured after 3 hrs relative to untreated control. Format: functional. In a few lines:
(§2)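 Adult male albino rats (120–140 g), groups of four, fasted 24 h with water allowed. Test compound suspended in 0.5% w/v CMC in water, given orally at 100 mg/kg; controls received CMC alone. After 30 min, 0.1 mL of 1% carrageenan in saline injected subplantar into right hind paw, saline into left. Paw thickness measured by caliper; % inhibition = [(VR−VL)control − (VR−VL)treated]/(VR−VL)control ×100; one-way ANOVA versus control.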
Background: In the carrageenan paw model, swelling and tenderness develop within hours.

For data set [4], the system named is Rattus norvegicus. Description: Antiinflammatory activity in albino rat assessed as inhibition of carrageenan-induced paw edema at 100 mg/kg, po administered 30 mins prior to challenge measured after 4 hrs relative to untreated control. It is filed as functional. A digest of the protocol:
as §2

The subject of data set [5] is Rattus norvegicus. Nature of the data set: Antiinflammatory activity in albino rat assessed as inhibition of carrageenan-induced paw edema at 100 mg/kg, po administered 30 mins prior to challenge measured after 5 hrs relative to untreated control. Format: functional. In a few lines: as §2
Data set [6] concerns Rattus norvegicus. Nature of the data set: Antiinflammatory activity in albino rat assessed as inhibition of carrageenan-induced paw edema at 100 mg/kg, po administered 30 mins prior to challenge measured after 1 hr relative to untreated control. Format: functional. In a few lines:
as §2

The test system of data set [7] is Rattus norvegicus. Description: Antiinflammatory activity in albino rat assessed as inhibition of carrageenan-induced paw edema at 100 mg/kg, po administered 30 mins prior to challenge measured after 2 hrs relative to untreated control. Format: functional. In a few lines:
as §2

In data set [8] the test system is Rattus norvegicus. Nature of the data set: Gastric toxicity in albino rat assessed as capillary dilation in lamina propia below fundic gland at 100 mg/kg, po after 5 hrs by hematoxylin and eosin staining. It is filed as organism-based. Also noted: dose 100 mg/kg, route oral. To be noted: in vivo. A digest of the protocol: as §1
Data set [9] concerns Rattus norvegicus. Nature of the data set: Gastric toxicity in albino rat assessed as edema at 100 mg/kg, po after 5 hrs by hematoxylin and eosin staining. It is filed as organism-based. Also noted: dose 100 mg/kg, route oral. To be noted: in vivo. In a few lines:
as §1

Data set [10] can be described thus: Induction of nitric oxide release at 0.1 mM after 6 hrs in phosphate buffer at pH 7.4 by Griess assay. It is filed as physicochemical. To be noted: pH 7.4, 6 h, 100 µM. A digest of the protocol:
(§3)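 Compound at a final 10^-4 M with 0.5 mM N-acetylcysteine in phosphate buffer pH 7.4 at 37 °C. Reaction mixture treated with Griess reagent (sulfanilamide, N-naphthylethylenediamine, phosphoric acid), 10 min at room temperature, absorbance read at 546 nm. Sodium nitrite standards (10–80 nmol/mL) used for calibration. NO reported as mol/mol, n = 4 reaction mixtures.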

Data set [11] can be described thus: Induction of nitric oxide release at 0.1 mM after 5 hrs in phosphate buffer at pH 7.4 by Griess assay. It is filed as physicochemical. To be noted: pH 7.4, 5 h, 100 µM. In a few lines: as §3
(Nitrite, measured by Griess reagent, commonly stands in for NO production.)

A short description of data set [12]: Induction of nitric oxide release at 0.1 mM after 4 hrs in phosphate buffer at pH 7.4 by Griess assay. It is filed as physicochemical. To be noted: pH 7.4, 4 h, 100 µM. In a few lines:
as §3

Data set [13] can be described thus: Induction of nitric oxide release at 0.1 mM in 0.1 N HCl buffer at pH 1.0 by Griess assay. It is filed as physicochemical. To be noted: pH 1, 100 µM. In a few lines:
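Griess procedure as at neutral pH, but in 0.1 N HCl pH 1 in place of phosphate buffer. Compound at a final 10^-4 M with N-acetylcysteine, 37 °C. Absorbance read at 546 nm against sodium nitrite standards (10–80 nmol/mL). Release expressed relative to a theoretical 1 mol NO/mol compound.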

Data set [14] can be described thus: Induction of nitric oxide release at 0.1 mM after 1 hr in phosphate buffer at pH 7.4 by Griess assay. As to conditions: pH 7.4, 1 h, 100 µM; call rule not given here. It is filed as physicochemical. In a few lines:
as §3

For data set [15], the system named is Rattus norvegicus. Nature of the data set: Antiinflammatory activity in albino rat assessed as inhibition of carrageenan-induced paw edema at 100 mg/kg, po administered 30 mins prior to challenge measured after 4 hrs relative to indomethacin. Format: functional. Also noted: scale not given: the % may be the effect or the level left. In a few lines:
(§4)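 Carrageenan paw edema in male albino rats (120–140 g, n = 4, fasted 24 h), compound 100 mg/kg po in 0.5% CMC 30 min before subplantar 1% carrageenan (0.1 mL). Percent edema inhibition at the stated hour from right minus left paw thickness versus the CMC control, then expressed as a percentage of the indomethacin (100 mg/kg) response at the same time.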

A short description of data set [16]: Induction of nitric oxide release at 0.1 mM after 3 hrs in phosphate buffer at pH 7.4 by Griess assay. It is filed as physicochemical. To be noted: pH 7.4, 3 h, 100 µM. In a few lines: as §3
The nature of data set [17]: Induction of nitric oxide release at 0.1 mM after 2 hrs in phosphate buffer at pH 7.4 by Griess assay. To be noted: pH 7.4, 2 h, 100 µM. Format: physicochemical. A digest of the protocol:
as §3

Data set [18] concerns Rattus norvegicus. Nature of the data set: Gastric toxicity in albino rat assessed as structural damage in mucosal membrane at 100 mg/kg, po after 5 hrs by hematoxylin and eosin staining. It is filed as organism-based. Also noted: dose 100 mg/kg, route oral. As to conditions: in vivo. A digest of the protocol:
as §1

The test system of data set [19] is Rattus norvegicus. Nature of the data set: Gastric toxicity in albino rat assessed as abnormal morphology of fundic gland at 100 mg/kg, po after 5 hrs by hematoxylin and eosin staining. Format: organism-based. Also noted: dose 100 mg/kg, route oral. To be noted: in vivo. A digest of the protocol: as §1
The subject of data set [20] is Rattus norvegicus. Description: Gastric toxicity in albino rat assessed as vasodilation of blood capillaries at 100 mg/kg, po after 5 hrs by hematoxylin and eosin staining. It is filed as organism-based. Also noted: dose 100 mg/kg, route oral. As to conditions: in vivo. In a few lines:
as §1

Data set [21] relates to Rattus norvegicus. Description: Antiinflammatory activity in albino rat assessed as inhibition of carrageenan-induced paw edema at 100 mg/kg, po administered 30 mins prior to challenge measured after 3 hrs relative to indomethacin. Format: functional. Also noted: scale not given: the % may be the effect or the level left. A digest of the protocol: as §4
Data set [22] concerns Rattus norvegicus. Description: Gastric toxicity in albino rat assessed as degeneration of fundic gland at 100 mg/kg, po after 5 hrs by hematoxylin and eosin staining. Also noted: dose 100 mg/kg, route oral. As to conditions: in vivo. Format: organism-based. A digest of the protocol:
as §1

The subject of data set [23] is Rattus norvegicus. Nature of the data set: Gastric toxicity in albino rat assessed as loss of mucosal membrane at the area of ulceration at 100 mg/kg, po after 5 hrs by hematoxylin and eosin staining. Format: organism-based. Also noted: dose 100 mg/kg, route oral. As to conditions: in vivo. In a few lines:
as §1

Data set [24] concerns Rattus norvegicus. Nature of the data set: Gastric toxicity in albino rat assessed as apoptotic glandular epithelial cells appearance at 100 mg/kg, po after 5 hrs by hematoxylin and eosin staining. It is filed as organism-based, Epithelial cell. Also noted: dose 100 mg/kg, route oral. To be noted: in vivo. In a few lines: as §1
Data set [25] deals with Rattus norvegicus. Nature of the data set: Gastric toxicity in albino rat assessed as loss of glandular structure morphology at 100 mg/kg, po after 5 hrs by hematoxylin and eosin staining. It is filed as organism-based. Also noted: dose 100 mg/kg, route oral. As to conditions: in vivo. A digest of the protocol: as §1
Data set [26] deals with Rattus norvegicus. Description: Gastric toxicity in albino rat assessed as change in gastric mucosa structure at 100 mg/kg, po after 5 hrs by hematoxylin and eosin staining. Format: organism-based. Also noted: dose 100 mg/kg, route oral. To be noted: in vivo. A digest of the protocol:
as §1

Here are results for seven molecules from ChEMBL document CHEMBL1926598, “Synthesis, anti-inflammatory activity and ulcerogenic liability of novel nitric oxide donating/chalcone hybrids” (Bioorg Med Chem, 2012).

Broadly, the inhibition in vivo is the relative decrease from the control value, in per cent. On to `CC(=O)c1ccc(OCC(=O)Nc2ccc(C(=O)/C=C/c3ccc4c(c3)OCO4)cc2)cc1`, for which the Activity result in data set [1], in data set [8] and in [9] was “Toxic” in each case. In [2], the UI turned out to be 11.2. Besides, the inhibition in vivo at 100 mg/kg in [3] amounted to 57%; in data set [4], 53%; in data set [5], 50%; in data set [6], 37%; in [7] it was 43%.

Turning to `O=C(COCc1c(-c2ccccc2)no[n+]1[O-])Nc1ccc(C(=O)/C=C/c2ccc(Cl)cc2)cc1`, the Activity entry in data set [1] is on record as “Non-toxic”; in [10], 0.87 mol/mol; in data set [11], 1.5 mol/mol; in [12], 1.295 mol/mol; in data set [13] it was “Not Active”; in data set [14] it was 0.55 mol/mol. Besides, the Activity was 91% in data set [15], 1.22 mol/mol in data set [16], 0.98 mol/mol in [17] and “Non-toxic” in [18]. Further, the UI in data set [2] was found to be 1. In addition, the inhibition in vivo at 100 mg/kg in data set [3] came out at 66%; in data set [4] it was 75%; in data set [5], 62%; in data set [6] it was 38%; in data set [7] it was 48%.

Regarding `O=C(CO[N+](=O)[O-])Nc1ccc(C(=O)/C=C/c2ccc(Cl)cc2)cc1`, the Activity was 0.73 mol/mol in [10]; 0.75 mol/mol in data set [11]; 0.73 mol/mol in data set [12]; “Not Active” in data set [13]; 0.32 mol/mol in data set [14]; “Non-toxic” in data set [19]. For the same molecule, the Activity in data set [16] is listed as 0.54 mol/mol; in [20], “Non-toxic”; in data set [17], 0.37 mol/mol; in data set [9], “Non-toxic”; in data set [21] it was 89%. In addition, the UI in data set [2] is on record as 2.5. Moreover, the inhibition in vivo at 100 mg/kg in data set [3] was found to be 69%; in data set [4] it was 67%; in data set [5] it was 60%; in data set [6] it was 42%; in data set [7], 57%.

Regarding `COc1ccc2c(c1)c(CC(=O)O)c(C)n2C(=O)c1ccc(Cl)cc1` [INDOMETHACIN], the Activity entry in [22], in [1], in data set [23] and in data set [24] was “Toxic” each time. In [2], the UI was found to be 45.5. For the same molecule, the inhibition in vivo at 100 mg/kg in data set [3] turned out to be 78%; in [4], 83%; in [5] it was 87%; in data set [6] it was 56%; in data set [7], 70%.

For `CC(O[N+](=O)[O-])C(=O)Nc1ccc(C(=O)/C=C/c2ccc(Cl)cc2)cc1` (stereo unspecified), the Activity in data set [10] is reported as 0.16 mol/mol; in data set [11], 0.28 mol/mol; in data set [12], 0.35 mol/mol; in data set [13], “Not Active”; in data set [14], 0.13 mol/mol; in data set [23], “Toxic”. In addition, the Activity is 0.46 mol/mol in [16], 0.16 mol/mol in data set [17], “Toxic” in [18] and 80% in data set [21]. Further, the UI in data set [2] is 3.5. The inhibition in vivo at 100 mg/kg was found to be 62% in [3]; 61% in data set [4]; 56% in [5]; 45% in [6]; 55% in [7].

Take `O=C(COCc1c(-c2ccccc2)no[n+]1[O-])Nc1ccc(C(=O)/C=C/c2ccc3c(c2)OCO3)cc1`: the Activity in data set [10] is listed as 0.75 mol/mol; in data set [11] it was 1.26 mol/mol; in [12] it was 0.89 mol/mol; in data set [13], “Not Active”; in [14] it was 0.5 mol/mol; in data set [15], 87%. Also, the Activity in data set [16] turned out to be 0.86 mol/mol; in data set [17], 0.71 mol/mol. The UI in data set [2] turned out to be 1.3. For the same molecule, the inhibition in vivo at 100 mg/kg in [3] is 62%; in data set [4], 72%; in data set [5], 70%; in data set [6], 34%; in data set [7], 55%.

Regarding `O=C(CBr)Nc1ccc(C(=O)/C=C/c2ccc(Cl)cc2)cc1`, the Activity entry in data set [25], in [23] and in [26] was “Toxic” each time. The UI in data set [2] stood at 21.4. For the same molecule, the inhibition in vivo at 100 mg/kg in data set [3] was found to be 59%; in [4], 59%; in [5], 54%; in data set [6], 44%; in [7], 52%.
